Data as given in ChEMBL document CHEMBL2311279, “Discovery of a new series of [1,2,4]triazolo[4,3-a]quinoxalines as dual phosphodiesterase 2/phosphodiesterase 10 (PDE2/PDE10) inhibitors” (Bioorg Med Chem Lett, 2013).

Legend:
[1] = Drug level in Wistar rat brain at 10 mg/kg, po after 1 hr; assay type: ADME, organism-based; set-up: dose 10 mg/kg, route oral; settings: read-out: Drug uptake
Procedure, shortened: (§1)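 Male rats dosed once at 10 mg/kg, subcutaneously or orally. Vehicle was mostly 20% HP-b-CD at pH 4, with some dosing in 0.5% methocel suspension or H2O + tartaric acid. Brain (ng/g) and plasma (ng/mL) were sampled 1 h after dosing, and the brain/plasma ratio was derived from these. Values are geometric means of at least two runs ± SEM.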

[2] = Ratio of drug level brain to plasma in Wistar rat at 10 mg/kg, po after 1 hr; assay type: ADME, organism-based; set-up: dose 10 mg/kg, route oral; settings: read-out: BPR; procedure, shortened: as §1
[3] = Plasma concentration in Wistar rat at 10 mg/kg, po after 1 hr; assay type: ADME, organism-based; set-up: dose 10 mg/kg, route oral; procedure, shortened: as §1
[4] = target: cGMP-dependent 3',5'-cyclic phosphodiesterase (Homo sapiens, UniProt O00408); assay: Inhibition of human recombinant PDE2A expressed in Sf9 cells by scintillation proximity assay
Sequence of cGMP-dependent 3',5'-cyclic phosphodiesterase (O00408 whole entry): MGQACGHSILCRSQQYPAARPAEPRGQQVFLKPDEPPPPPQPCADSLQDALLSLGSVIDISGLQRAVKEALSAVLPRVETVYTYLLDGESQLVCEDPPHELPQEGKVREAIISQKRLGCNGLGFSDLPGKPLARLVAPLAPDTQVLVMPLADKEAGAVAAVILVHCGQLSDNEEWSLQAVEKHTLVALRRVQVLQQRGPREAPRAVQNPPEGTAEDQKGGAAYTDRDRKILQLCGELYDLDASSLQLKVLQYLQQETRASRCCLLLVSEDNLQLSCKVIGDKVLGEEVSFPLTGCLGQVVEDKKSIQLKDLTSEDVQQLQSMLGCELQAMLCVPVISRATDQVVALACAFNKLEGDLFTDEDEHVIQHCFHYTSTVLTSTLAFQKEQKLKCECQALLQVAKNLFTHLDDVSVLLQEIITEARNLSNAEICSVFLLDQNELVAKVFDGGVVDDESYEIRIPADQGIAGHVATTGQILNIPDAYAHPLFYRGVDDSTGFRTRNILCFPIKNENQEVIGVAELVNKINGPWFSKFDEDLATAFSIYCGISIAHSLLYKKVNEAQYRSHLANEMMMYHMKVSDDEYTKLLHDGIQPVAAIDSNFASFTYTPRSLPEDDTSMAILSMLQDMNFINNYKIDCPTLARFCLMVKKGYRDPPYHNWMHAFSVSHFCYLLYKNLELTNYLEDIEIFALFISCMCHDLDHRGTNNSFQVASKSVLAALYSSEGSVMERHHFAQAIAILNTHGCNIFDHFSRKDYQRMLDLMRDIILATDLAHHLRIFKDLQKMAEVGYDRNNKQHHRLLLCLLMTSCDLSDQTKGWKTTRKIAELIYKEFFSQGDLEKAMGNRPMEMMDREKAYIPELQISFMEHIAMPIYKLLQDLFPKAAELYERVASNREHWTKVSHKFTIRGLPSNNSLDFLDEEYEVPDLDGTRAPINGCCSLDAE

[5] = Ratio of drug level brain to plasma in Sprague-Dawley rat at 10 mg/kg, sc after 1 hr; assay type: ADME, organism-based; set-up: dose 10 mg/kg, route subcutaneous; settings: read-out: BPR; procedure, shortened: as §1
[6] = target: cGMP-inhibited 3',5'-cyclic phosphodiesterase 3A (Homo sapiens, UniProt Q14432); assay: Inhibition of human recombinant PDE3A expressed in Sf9 cells by scintillation proximity assay
Sequence of cGMP-inhibited 3',5'-cyclic phosphodiesterase 3A (Q14432 whole entry): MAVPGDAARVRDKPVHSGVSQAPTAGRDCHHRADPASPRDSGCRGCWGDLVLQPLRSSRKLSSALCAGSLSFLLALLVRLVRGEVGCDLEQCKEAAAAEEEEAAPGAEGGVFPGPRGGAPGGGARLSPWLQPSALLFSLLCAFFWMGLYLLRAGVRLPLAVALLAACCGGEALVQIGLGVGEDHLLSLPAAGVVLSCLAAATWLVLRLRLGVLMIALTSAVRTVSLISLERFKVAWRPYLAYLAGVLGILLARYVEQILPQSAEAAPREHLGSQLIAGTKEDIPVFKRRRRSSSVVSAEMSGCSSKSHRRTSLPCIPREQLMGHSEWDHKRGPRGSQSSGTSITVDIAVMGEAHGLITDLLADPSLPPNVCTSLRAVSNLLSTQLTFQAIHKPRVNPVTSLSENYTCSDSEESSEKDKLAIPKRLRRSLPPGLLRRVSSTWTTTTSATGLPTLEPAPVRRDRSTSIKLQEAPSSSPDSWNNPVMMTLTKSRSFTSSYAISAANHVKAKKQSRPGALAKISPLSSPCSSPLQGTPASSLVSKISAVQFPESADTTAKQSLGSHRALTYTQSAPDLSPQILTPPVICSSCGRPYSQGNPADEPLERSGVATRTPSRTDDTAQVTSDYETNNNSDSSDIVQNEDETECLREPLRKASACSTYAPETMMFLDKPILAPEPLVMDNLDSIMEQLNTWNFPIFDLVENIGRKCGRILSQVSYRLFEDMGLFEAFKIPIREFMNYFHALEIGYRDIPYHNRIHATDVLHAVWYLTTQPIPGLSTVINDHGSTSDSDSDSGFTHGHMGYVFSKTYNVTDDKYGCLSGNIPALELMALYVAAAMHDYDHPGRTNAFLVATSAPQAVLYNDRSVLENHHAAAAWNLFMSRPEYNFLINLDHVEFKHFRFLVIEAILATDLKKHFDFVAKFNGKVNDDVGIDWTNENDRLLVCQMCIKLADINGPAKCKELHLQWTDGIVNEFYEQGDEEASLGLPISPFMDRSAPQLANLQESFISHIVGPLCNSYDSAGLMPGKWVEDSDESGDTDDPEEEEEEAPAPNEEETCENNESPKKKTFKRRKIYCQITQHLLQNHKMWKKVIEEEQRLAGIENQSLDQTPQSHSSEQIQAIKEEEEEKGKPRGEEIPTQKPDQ

[7] = target: cGMP-inhibited 3',5'-cyclic phosphodiesterase 3B (Homo sapiens, UniProt Q13370); assay: Inhibition of human recombinant PDE3B expressed in Sf9 cells by scintillation proximity assay
Sequence of cGMP-inhibited 3',5'-cyclic phosphodiesterase 3B (Q13370 whole entry): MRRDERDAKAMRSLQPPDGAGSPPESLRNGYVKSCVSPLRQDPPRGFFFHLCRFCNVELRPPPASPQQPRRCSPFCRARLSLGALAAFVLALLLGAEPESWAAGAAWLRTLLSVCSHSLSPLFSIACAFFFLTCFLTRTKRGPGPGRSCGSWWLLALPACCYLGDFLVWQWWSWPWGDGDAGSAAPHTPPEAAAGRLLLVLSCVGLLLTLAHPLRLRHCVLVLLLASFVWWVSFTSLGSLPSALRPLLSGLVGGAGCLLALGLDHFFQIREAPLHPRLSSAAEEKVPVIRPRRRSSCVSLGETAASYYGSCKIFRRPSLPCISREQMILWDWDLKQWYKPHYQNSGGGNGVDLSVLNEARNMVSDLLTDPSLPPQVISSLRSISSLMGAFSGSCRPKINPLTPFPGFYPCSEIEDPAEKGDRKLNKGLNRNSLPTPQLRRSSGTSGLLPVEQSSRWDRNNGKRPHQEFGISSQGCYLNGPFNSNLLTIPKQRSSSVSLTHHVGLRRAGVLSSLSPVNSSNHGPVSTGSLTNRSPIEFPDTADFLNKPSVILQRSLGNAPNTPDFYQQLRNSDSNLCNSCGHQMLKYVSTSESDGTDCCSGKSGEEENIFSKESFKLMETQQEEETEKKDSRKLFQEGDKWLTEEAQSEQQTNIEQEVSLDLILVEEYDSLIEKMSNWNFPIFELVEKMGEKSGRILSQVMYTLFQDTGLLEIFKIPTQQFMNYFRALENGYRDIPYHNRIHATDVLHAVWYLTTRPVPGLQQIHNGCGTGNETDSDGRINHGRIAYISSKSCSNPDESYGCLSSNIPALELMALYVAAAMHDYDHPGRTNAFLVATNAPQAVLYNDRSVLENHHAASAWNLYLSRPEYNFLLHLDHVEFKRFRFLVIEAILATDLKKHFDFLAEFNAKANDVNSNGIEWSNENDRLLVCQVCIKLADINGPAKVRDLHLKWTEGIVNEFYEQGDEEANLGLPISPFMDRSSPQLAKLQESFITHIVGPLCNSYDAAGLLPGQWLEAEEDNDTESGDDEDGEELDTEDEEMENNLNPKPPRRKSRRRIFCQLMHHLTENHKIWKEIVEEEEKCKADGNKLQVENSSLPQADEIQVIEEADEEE

[8] = Plasma concentration in Sprague-Dawley rat at 10 mg/kg, sc after 1 hr; assay type: ADME, organism-based; set-up: dose 10 mg/kg, route subcutaneous; procedure, shortened: as §1
[9] = Drug level in Sprague-Dawley rat brain at 10 mg/kg, sc after 1 hr; assay type: ADME, organism-based; set-up: dose 10 mg/kg, route subcutaneous; settings: read-out: Drug uptake; procedure, shortened: as §1
[10] = target: cGMP-specific 3',5'-cyclic phosphodiesterase (Homo sapiens, UniProt O76074); assay: Inhibition of human recombinant PDE5A expressed in Sf9 cells by scintillation proximity assay
Hippocampus = assay: Drug uptake in Wistar rat hippocampus at 0.03 mg/kg, iv after 2 to 30 mins; assay type: ADME, organism-based; set-up: dose 0.03 mg/kg, route intravenous; settings: in vivo
Procedure, shortened: (§2)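 Male Wistar rats (180–200 g) received 0.03 mg/kg i.v. and were killed at 2, 5, 10 and 30 min, with 3 rats per time point. Brains were rapidly removed and dissected into striatum, hippocampus and whole cortex. Each region was homogenized by ultrasonic probe in 4 volumes of 75% acetonitrile and centrifuged, then drug was quantified by LC-MS.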

[11] = target: High affinity cGMP-specific 3',5'-cyclic phosphodiesterase 9A (Homo sapiens, UniProt O76083); assay: Inhibition of human recombinant PDE9A expressed in Sf9 cells by scintillation proximity assay
[12] = target: 3',5'-cyclic-AMP phosphodiesterase 4A (Homo sapiens, UniProt P27815); assay: Inhibition of human recombinant PDE4A expressed in Sf9 cells by scintillation proximity assay
Sequence of 3',5'-cyclic-AMP phosphodiesterase 4A (P27815 whole entry): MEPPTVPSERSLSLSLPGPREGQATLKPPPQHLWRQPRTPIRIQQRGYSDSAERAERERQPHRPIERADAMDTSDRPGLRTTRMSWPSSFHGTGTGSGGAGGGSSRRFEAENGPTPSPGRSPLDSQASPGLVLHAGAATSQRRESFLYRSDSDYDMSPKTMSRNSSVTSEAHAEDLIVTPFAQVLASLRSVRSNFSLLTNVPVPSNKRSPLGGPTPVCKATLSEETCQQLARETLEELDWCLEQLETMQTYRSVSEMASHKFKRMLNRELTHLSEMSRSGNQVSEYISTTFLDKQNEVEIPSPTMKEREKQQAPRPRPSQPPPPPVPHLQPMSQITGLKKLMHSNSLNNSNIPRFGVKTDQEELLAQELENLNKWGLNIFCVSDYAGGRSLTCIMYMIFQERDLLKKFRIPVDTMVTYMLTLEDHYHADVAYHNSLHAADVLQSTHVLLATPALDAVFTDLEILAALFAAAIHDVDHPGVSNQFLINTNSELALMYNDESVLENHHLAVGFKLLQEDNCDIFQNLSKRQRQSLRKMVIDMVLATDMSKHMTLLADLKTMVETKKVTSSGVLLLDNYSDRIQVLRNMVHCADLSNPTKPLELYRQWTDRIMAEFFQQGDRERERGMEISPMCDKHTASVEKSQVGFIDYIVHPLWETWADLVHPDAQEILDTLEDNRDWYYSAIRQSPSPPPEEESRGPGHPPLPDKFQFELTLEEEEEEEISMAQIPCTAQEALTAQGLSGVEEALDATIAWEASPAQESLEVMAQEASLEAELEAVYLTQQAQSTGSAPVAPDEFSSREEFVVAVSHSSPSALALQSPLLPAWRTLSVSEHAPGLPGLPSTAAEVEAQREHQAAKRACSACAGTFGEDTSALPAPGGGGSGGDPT

[13] = target: Dual specificity calcium/calmodulin-dependent 3',5'-cyclic nucleotide phosphodiesterase 1B (Homo sapiens, UniProt Q01064); assay: Inhibition of human recombinant PDE1B expressed in Sf9 cells by scintillation proximity assay
Sequence of Dual specificity calcium/calmodulin-dependent 3',5'-cyclic nucleotide phosphodiesterase 1B (Q01064 whole entry): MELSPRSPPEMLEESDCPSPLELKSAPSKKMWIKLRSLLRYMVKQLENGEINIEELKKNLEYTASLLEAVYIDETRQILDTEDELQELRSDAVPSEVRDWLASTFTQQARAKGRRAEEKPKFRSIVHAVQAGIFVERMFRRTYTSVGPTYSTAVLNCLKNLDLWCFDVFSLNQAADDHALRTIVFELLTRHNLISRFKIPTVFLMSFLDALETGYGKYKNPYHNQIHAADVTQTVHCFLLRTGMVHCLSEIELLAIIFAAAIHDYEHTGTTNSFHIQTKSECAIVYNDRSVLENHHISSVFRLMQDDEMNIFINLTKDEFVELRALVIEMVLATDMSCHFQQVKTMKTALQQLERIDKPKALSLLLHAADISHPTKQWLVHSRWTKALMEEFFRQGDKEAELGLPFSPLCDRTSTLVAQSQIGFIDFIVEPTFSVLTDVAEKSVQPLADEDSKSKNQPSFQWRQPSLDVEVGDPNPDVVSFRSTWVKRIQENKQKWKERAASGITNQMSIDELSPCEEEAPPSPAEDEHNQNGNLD

[14] = target: High affinity 3',5'-cyclic-AMP phosphodiesterase 7A (Homo sapiens, UniProt Q13946); assay: Inhibition of human recombinant PDE7A expressed in Sf9 cells by scintillation proximity assay
Sequence of High affinity 3',5'-cyclic-AMP phosphodiesterase 7A (Q13946 whole entry): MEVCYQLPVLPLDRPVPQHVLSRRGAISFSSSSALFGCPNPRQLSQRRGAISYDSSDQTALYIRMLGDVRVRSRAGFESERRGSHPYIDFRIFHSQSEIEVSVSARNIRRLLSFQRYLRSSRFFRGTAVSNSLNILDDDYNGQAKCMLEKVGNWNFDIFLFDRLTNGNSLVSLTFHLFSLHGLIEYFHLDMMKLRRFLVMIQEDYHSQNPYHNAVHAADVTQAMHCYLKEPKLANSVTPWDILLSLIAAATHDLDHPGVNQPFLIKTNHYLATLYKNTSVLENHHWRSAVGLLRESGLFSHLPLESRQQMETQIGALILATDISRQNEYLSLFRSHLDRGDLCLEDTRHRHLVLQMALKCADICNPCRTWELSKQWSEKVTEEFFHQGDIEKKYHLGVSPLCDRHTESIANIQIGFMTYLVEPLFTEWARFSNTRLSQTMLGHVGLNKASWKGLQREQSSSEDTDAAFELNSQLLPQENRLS

Cortex = assay: Drug uptake in Wistar rat cortex at 0.03 mg/kg, iv after 2 to 30 mins; assay type: ADME, organism-based; set-up: dose 0.03 mg/kg, route intravenous; settings: in vivo; procedure, shortened: as §2
[15] = target: Dual 3',5'-cyclic-AMP and -GMP phosphodiesterase 11A (Homo sapiens, UniProt Q9HCR9); assay: Inhibition of human recombinant PDE11A expressed in Sf9 cells by scintillation proximity assay
Striatum = assay: Drug uptake in Wistar rat striatum at 0.03 mg/kg, iv after 2 to 30 mins; assay type: ADME, organism-based; set-up: dose 0.03 mg/kg, route intravenous; settings: in vivo; procedure, shortened: as §2
Phosphodiesterase 6 = assay: Inhibition of human recombinant PDE6AB expressed in Sf9 cells by scintillation proximity assay
[16] = Ratio of drug level brain to plasma in Wistar rat at 10 mg/kg, sc after 1 hr; assay type: ADME, organism-based; set-up: dose 10 mg/kg, route subcutaneous; settings: read-out: BPR; procedure, shortened: as §1
[17] = Drug level in Wistar rat brain at 10 mg/kg, sc after 1 hr; assay type: ADME, organism-based; set-up: dose 10 mg/kg, route subcutaneous; settings: read-out: Drug uptake; procedure, shortened: as §1
[18] = Plasma concentration in Wistar rat at 10 mg/kg, sc after 1 hr; assay type: ADME, organism-based; set-up: dose 10 mg/kg, route subcutaneous; procedure, shortened: as §1
[19] = Selectivity ratio of IC50 for rat PDE10A to IC50 for human recombinant PDE2A
Procedure, shortened: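 Inhibition of rat PDE10A and human PDE2A enzymes measured in vitro. IC50 values are mean ± SD of at least two experiments unless otherwise specified. The ratio is rat PDE10A IC50 divided by human PDE2A IC50.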

[20] = Ratio of drug level brain to plasma in Sprague-Dawley rat at 10 mg/kg, po after 1 hr; assay type: ADME, organism-based; set-up: dose 10 mg/kg, route oral; settings: read-out: BPR; procedure, shortened: as §1
[21] = Plasma concentration in Sprague-Dawley rat at 10 mg/kg, po after 1 hr; assay type: ADME, organism-based; set-up: dose 10 mg/kg, route oral; procedure, shortened: as §1
[22] = Drug level in Sprague-Dawley rat brain at 10 mg/kg, po after 1 hr; assay type: ADME, organism-based; set-up: dose 10 mg/kg, route oral; settings: read-out: Drug uptake; procedure, shortened: as §1

Q: With `CCNC(=O)c1ccc2nc(C)c3nnc(-c4ccccc4Cl)n3c2c1` as the compound, how does the concentration at 1 h [1] read?
A: 185 ng/g

Q: And the Kp at 1 h [2]?
A: 0.11

Q: And the concentration at 1 h [3]?
A: 1880 ng/mL

Q: For `CCOC(=O)c1ccc2nc(C)c3nnc(-c4ccccc4Cl)n3c2c1`, which IC50 [4] is on record?
A: 4.4 nM

Q: Which results are given for `Cc1nc2ccc(CN3CCOCC3)cc2n2c(-c3ccccc3Cl)nnc12`?
A: Kp at 1 h [5]: 0.62; IC50 [6]: 7760 nM; IC50 [7]: > 10000 nM; concentration at 1 h [8]: 299 ng/mL; concentration at 1 h [9]: 189 ng/g; IC50 [10]: > 10000 nM; Drug uptake (Hippocampus): Active; IC50 [11]: > 10000 nM; IC50 [12]: > 10000 nM; IC50 [4]: 2.8 nM; IC50 [13]: 4900 nM; IC50 [14]: 1910 nM; Drug uptake (Cortex): Active; IC50 [15]: > 10000 nM; Drug uptake (Striatum): Active; IC50 (Phosphodiesterase 6): 2280 nM

Q: Which IC50 [4] does the source give for `Cc1nc2ccc(C(=O)NCCN3CCCC3)cc2n2c(-c3ccccc3Cl)nnc12` here?
A: 2.2 nM

Q: And the Kp at 1 h [16]?
A: 0.14

Q: And the concentration at 1 h [17]?
A: 143 ng/g

Q: What about the concentration at 1 h [18] of the same compound?
A: 1070 ng/mL

Q: Which Kp at 1 h [16] does the source give for `Cc1nc2ccc(CN3CCCC(CO)C3)cc2n2c(-c3ccccc3Cl)nnc12` (centres undefined) here?
A: 0.18

Q: And the concentration at 1 h [17]?
A: 99 ng/g

Q: And the concentration at 1 h [18]?
A: 569 ng/mL

Q: Which Kp at 1 h [5] does the source give for `CCNC(=O)c1ccc2nc(C)c3nnc(-c4cnccc4C)n3c2c1` here?
A: 0.036

Q: What about the concentration at 1 h [8] of the same compound?
A: 2800 ng/mL

Q: And the concentration at 1 h [9]?
A: 98 ng/g

Q: With `CCNC(=O)c1ccc2nc(C)c3nnc(-c4ccccc4F)n3c2c1` as the compound, how does the IC50 [4] read?
A: 2.8 nM

Q: For `Cc1nc2ccc(CN3CCN(C)CC3)cc2n2c(-c3ccccc3Cl)nnc12`, which IC50 [4] is on record?
A: 7.1 nM

Q: For `Cc1nc2ccc(CN3CCC(O)CC3)cc2n2c(-c3ccccc3Cl)nnc12`, which IC50 [4] is on record?
A: 9.7 nM

Q: Which IC50 [4] does the source give for `CCNC(=O)c1ccc2nc(C)c3nnc(-c4cccnc4OC)n3c2c1` here?
A: 28 nM

Q: With `Cc1nc2ccc(C(=O)NCCN3CCOCC3)cc2n2c(-c3ccccc3Cl)nnc12` as the compound, how does the Kp at 1 h [16] read?
A: 0.034

Q: And the concentration at 1 h [17]?
A: 88 ng/g

Q: And the concentration at 1 h [18]?
A: 2540 ng/mL

Q: With `CCNC(=O)c1ccc2nc(C)c3nnc(-c4ccccc4OC)n3c2c1` as the compound, how does the IC50 [4] read?
A: 5.9 nM

Q: Which results are given for `CCNCc1ccc2nc(C)c3nnc(-c4ccccc4Cl)n3c2c1`?
A: Kp at 1 h [5]: 0.73; concentration at 1 h [8]: 845 ng/mL; concentration at 1 h [9]: 628 ng/g

Q: With `CCNC(=O)c1ccc2nc(C)c3nnc(-c4ccccn4)n3c2c1` as the compound, how does the IC50 [4] read?
A: 263 nM

Q: Which IC50 [4] does the source give for `Cc1nc2ccc(C(=O)NCc3ccccc3)cc2n2c(-c3ccccc3Cl)nnc12` here?
A: 0.38 nM

Q: What about the Ratio IC50 [19] of the same compound?
A: 32

Q: For `Cc1nc2ccc(C(=O)NCCc3ccccc3)cc2n2c(-c3ccccc3Cl)nnc12`, which IC50 [4] is on record?
A: 1.7 nM

Q: For `CCNC(=O)c1ccc2nc(C)c3nnc(-c4cncc(OC)c4)n3c2c1`, which Kp at 1 h [20] is on record?
A: 0.034

Q: What about the concentration at 1 h [21] of the same compound?
A: 467 ng/mL

Q: And the concentration at 1 h [22]?
A: 16 ng/g

Q: With `Cc1nc2ccc(C(=O)N(C)Cc3ccccc3)cc2n2c(-c3ccccc3Cl)nnc12` as the compound, how does the IC50 [4] read?
A: 19 nM
